How the values were obtained:
[1] = molecular target: T1, Steroid 17-alpha-hydroxylase/17,20 lyase (Homo sapiens, UniProt P05093); assay: Inhibition of CYP17A1 in human adrenal microsomes using [3H]-pregnenolone as substrate incubated for 90 mins by scintillation proximity assay in presence of NADPH; design: species or system Adrenal gland
T1 sequence (P05093 whole entry): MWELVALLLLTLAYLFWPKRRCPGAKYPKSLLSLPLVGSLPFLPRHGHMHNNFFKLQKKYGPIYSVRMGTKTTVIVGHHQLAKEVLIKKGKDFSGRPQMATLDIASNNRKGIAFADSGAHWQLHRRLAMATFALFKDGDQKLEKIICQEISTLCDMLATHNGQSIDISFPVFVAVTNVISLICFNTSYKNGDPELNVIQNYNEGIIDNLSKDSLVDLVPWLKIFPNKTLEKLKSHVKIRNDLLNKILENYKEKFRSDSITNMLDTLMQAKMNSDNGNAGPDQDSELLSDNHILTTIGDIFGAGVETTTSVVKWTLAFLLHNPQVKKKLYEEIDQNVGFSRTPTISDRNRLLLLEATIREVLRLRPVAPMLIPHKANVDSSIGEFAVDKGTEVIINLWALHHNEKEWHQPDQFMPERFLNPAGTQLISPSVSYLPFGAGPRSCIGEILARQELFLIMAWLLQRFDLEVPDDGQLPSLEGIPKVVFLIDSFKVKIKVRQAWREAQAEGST

[2] = molecular target: T1, Steroid 17-alpha-hydroxylase/17,20 lyase; assay: Inhibition of human CYP17A1 expressed in HEK293 cell microsomes using [3H]-pregnenolone as substrate incubated for 45 mins by scintillation proximity assay in presence of NADPH
[3] = molecular target: T1, Steroid 17-alpha-hydroxylase/17,20 lyase; assay: Selectivity ratio of human CYP17A1 hydroxylase activity expressed in Escherichia coli using pregnenolone substrate to human CYP17A1 lyase activity expressed in HEK293 cell microsomes using [3H]-hydroxypregnenolone substrate
In short: (§1)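 Hydroxylase and lyase activities were run with different enzyme preparations, so the hydroxylase/lyase ratios are estimates.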

[4] = molecular target: T2, Steroid 17-alpha-hydroxylase/17,20 lyase (Macaca fascicularis, UniProt Q2XVA1); assay: Inhibition of CYP17A1 in cynomolgus monkey adrenal microsomes using [3H]-pregnenolone as substrate incubated for 45 mins by scintillation proximity assay in presence of NADPH; design: species or system Adrenal gland
T2 sequence (Q2XVA1 whole entry): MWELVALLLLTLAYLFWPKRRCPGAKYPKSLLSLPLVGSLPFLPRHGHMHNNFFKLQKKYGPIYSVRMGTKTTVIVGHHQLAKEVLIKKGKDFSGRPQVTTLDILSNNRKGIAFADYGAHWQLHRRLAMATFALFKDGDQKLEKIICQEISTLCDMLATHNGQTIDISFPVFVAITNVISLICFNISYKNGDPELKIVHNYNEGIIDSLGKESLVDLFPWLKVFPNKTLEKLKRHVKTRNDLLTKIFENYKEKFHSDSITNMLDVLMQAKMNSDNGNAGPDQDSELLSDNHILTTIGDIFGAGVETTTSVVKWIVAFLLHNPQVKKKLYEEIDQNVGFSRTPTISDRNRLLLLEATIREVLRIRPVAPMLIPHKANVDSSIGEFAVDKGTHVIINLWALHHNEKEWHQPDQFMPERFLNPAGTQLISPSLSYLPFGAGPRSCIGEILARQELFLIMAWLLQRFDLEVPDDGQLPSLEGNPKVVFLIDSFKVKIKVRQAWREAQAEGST

[5] = molecular target: T2, Steroid 17-alpha-hydroxylase/17,20 lyase; assay: Inhibition of CYP17A1 in cynomolgus monkey using [3H]-pregnenolone as substrate incubated for 45 mins by scintillation proximity assay in presence of NADPH
[6] = molecular target: T2, Steroid 17-alpha-hydroxylase/17,20 lyase; assay: Selectivity ratio of cynomolgus monkey CYP17A1 hydroxylase activity using pregnenolone substrate to cynomolgus monkey CYP17A1 lyase activity using [3H]-hydroxypregnenolone substrate; in short: as §1
[7] = Intrinsic permeability from basolateral to apical side in human Caco2 cells; format: ADME, cell-based; conditions: Caco-2
[8] = Inhibition of cynomolgus monkey CYP21A2 using hydroxy progesterone as substrate incubated for 120 mins by LC-MS method; design: species or system Macaca fascicularis
[9] = Inhibition of cynomolgus monkey CYP11B1 using hydroxy progesterone as substrate incubated for 120 mins by LC-MS method; design: species or system Macaca fascicularis
[10] = Cmax in cynomolgus monkey plasma at 4 mg/kg, po after 0.25 to 45 hrs by LC-MS/MS analysis; format: ADME, organism-based, Macaca fascicularis; design: dose 4 mg/kg, route oral
In short: (§2)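 Cynomolgus monkeys were dosed orally from a solution formulation. Plasma parameters are given as mean ± standard deviation.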

[11] = Tmax in cynomolgus monkey plasma at 4 mg/kg, po after 0.25 to 45 hrs by LC-MS/MS analysis; format: ADME, organism-based, Macaca fascicularis; in short: as §2
Cynomolgus monkey [12] = assay: Ratio of Cmax to Cmean in cynomolgus monkey plasma at 4 mg/kg, po after 0.25 to 45 hrs by LC-MS/MS analysis; format: ADME, organism-based, Macaca fascicularis; conditions: in vivo
Cynomolgus monkey [13] = assay: Free plasma concentration in cynomolgus monkey plasma at 1 mg/kg, po by LC-MS/MS analysis; format: ADME, organism-based, Macaca fascicularis; conditions: in vivo
Cynomolgus monkey [14] = assay: Effect on cortisol level in one day castrated cynomolgus monkey assessed as baseline level at 1.5 mg/kg, po bid for 24 hrs by radiometric immunoassay; format: ADME, organism-based, Macaca fascicularis; conditions: in vivo

Cc1ccncc1-c1cccc2c1ncn2CC(F)(F)F
IC50 [1]: 20 nM | IC50 [2]: 19 nM | Selectivity ratio [3]: 10 | IC50 [4]: 2 nM | IC50 [5]: 4 nM | Selectivity ratio [6]: 11 | Papp B→A [7]: 30 ×10⁻⁶ cm/s | IC50 [8]: > 7500 nM | IC50 [9]: > 7500 nM | Cmax [10]: 3000 nM | Tmax [11]: 1.3 h | Ratio (Cynomolgus monkey [12]): 16 | Cp(f) (Cynomolgus monkey [13]): 80 nM | Activity (Cynomolgus monkey [14]): Non-toxic

Source: ChEMBL document CHEMBL3779801, “Discovery of the Selective CYP17A1 Lyase Inhibitor BMS-351 for the Treatment of Prostate Cancer” (ACS Med Chem Lett, 2016)
